Test results reported in ChEMBL document CHEMBL3407490, “Synthesis of functionalized 3-, 5-, 6- and 8-aminoquinolines via intermediate (3-pyrrolin-1-yl)- and (2-oxopyrrolidin-1-yl)quinolines and evaluation of their antiplasmodial and antifungal activity” (Eur J Med Chem, 2015).
Converted amounts (≈) assume the structure as drawn. The source made the active and inactive calls. No cut-off for these calls is given here.

What was measured:
Plasmodium falciparum [1] = test: Antiplasmodial activity against chloroquine-sensitive asexual erythrocytic stage of Plasmodium falciparum NF54 assessed as […] lactate dehydrogenase assay; format: functional, organism-based
Summary of the method: (§1)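 Asexual erythrocytic P. falciparum kept in continuous culture (modified Trager–Jensen). Growth measured by parasite lactate dehydrogenase assay (modified Makler). Full dose-response: 10 twofold dilutions in complete medium from 10 μg/mL down to 0.02 μg/mL. Tested in triplicate on one occasion. Chloroquine and artesunate as references.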

Candida albicans [2] = test: Antifungal activity against Candida albicans IHEM 374 at 600 ug/dish after 1 day by disk diffusion method; format: functional, organism-based; conditions: 600 ug/dis
Summary of the method: (§2)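 Disk diffusion: strains subcultured on Sabouraud dextrose agar; inoculum of colonies (yeast) or mycelium plus spores (A. flavus) in sterile saline adjusted to 0.5 McFarland, swabbed onto Mueller-Hinton + GMB agar ([…], 0.5 μg/mL methylene blue). DMSO-dissolved compound applied to 6 mm paper disks and freeze-dried; 600 μg/dish in triplicate. Incubated at 37 °C for 1 day (C. albicans, A. flavus) or 20 °C for 4 days (R. bogoriensis). Nystatin disks as positive control, DMSO disks as negative control.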

[3] = Antifungal activity against Rhodotorula bogoriensis MUCL 11796 at 600 ug/dish after 4 days by disk diffusion method; format: functional; conditions: 600 ug/dis; summary of the method: as §2
Aspergillus flavus [4] = test: Antifungal activity against Aspergillus flavus IHEM 5785 at 600 ug/dish after 1 day by disk diffusion method; format: functional, organism-based; conditions: 600 ug/dis; summary of the method: as §2
Candida albicans [5] = test: Antifungal activity against Candida albicans IHEM 374 by microdilution method; format: functional
Summary of the method: (§3)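 Broth microdilution: log2 dilution series made from stocks in 10% DMSO, diluted 1:5 in RPMI 1640 with glutamine and without bicarbonate. Equal volume of working inoculum added: 1 × 10^3 CFU/mL at 37 °C (C. albicans, A. flavus) or 1 × 10^5 CFU/mL at 20 °C (R. bogoriensis). Absorbance read at 530 nm. MIC taken as the concentration giving 50% growth inhibition versus 1% DMSO medium control. Amphotericin B as positive control.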

[6] = Antifungal activity against Rhodotorula bogoriensis MUCL 11796 by microdilution method; format: functional; summary of the method: as §3
Aspergillus flavus [7] = test: Antifungal activity against Aspergillus flavus IHEM 5785 by microdilution method; format: functional; summary of the method: as §3
Plasmodium falciparum [8] = test: Antiplasmodial activity against chloroquine-resistant asexual erythrocytic stage of Plasmodium falciparum Dd2 assessed as […] lactate dehydrogenase assay; format: functional, organism-based; summary of the method: as §1
CHO = test: Cytotoxicity against CHO cells assessed as cell growth and survival after 48 hrs by MTT assay; format: cell-based; conditions: Cricetulus griseus
Summary of the method: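 CHO mammalian cells; growth and survival read by MTT assay. Samples diluted in complete medium using the same scheme as the emetine reference (tenfold serial dilutions, 6 concentrations). Emetine was the reference drug. IC50 obtained by non-linear dose-response curve fitting.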

[9] = Selectivity index, ratio of IC50 for CHO cells to IC50 for chloroquine-sensitive asexual erythrocytic stage of Plasmodium falciparum NF54; format: toxicity, cell-based; conditions: hamster; read-out: Ratio IC50
Summary of the method: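 Selectivity index calculated as IC50 in CHO cells (MTT) divided by IC50 against NF54 (pLDH).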

Plasmodium falciparum [10] = test: Resistance index, ratio of IC50 for chloroquine-resistant asexual erythrocytic stage of Plasmodium falciparum Dd2 to IC50 for chloroquine-sensitive asexual erythrocytic stage of Plasmodium falciparum NF54; format: functional
Summary of the method: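 Resistance index calculated as IC50 against Dd2 divided by IC50 against NF54, both from the pLDH assay.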

Compound C1=CCN(c2cccc3cccnc23)C1 has an IC50 (Plasmodium falciparum [1]) greater than 50 µM.
For CC(C)(O)CCCNc1cccc2ncccc12, the IC50 (Plasmodium falciparum [1]) was 28.2 µM, the Activity (Candida albicans [2]) was “Active” and the Activity [3] was “Active”. The Activity (Aspergillus flavus [4]) was “Active”, the MIC (Candida albicans [5]) was 2000 µM (≈ 489 µg/mL) and the MIC [6] was 20 µM (≈ 4.89 µg/mL). For the same compound, the MIC (Aspergillus flavus [7]) was 300 µM (≈ 73.3 µg/mL).
O=C1CCCN1c1ccc2ncccc2c1 gave an IC50 (Plasmodium falciparum [1]) greater than 45 µM.
In the case of CC(O)CCCNc1ccc2ncccc2c1 (stereo not drawn), the IC50 (Plasmodium falciparum [1]) is reported as greater than 40 µM, the Activity (Candida albicans [2]) is reported as “Active” and the Activity [3] is reported as “Active”. For the same compound, the Activity (Aspergillus flavus [4]) was “Active”, the MIC (Candida albicans [5]) was 1100 µM (≈ 253 µg/mL) and the MIC [6] was 1100 µM (≈ 253 µg/mL). The MIC (Aspergillus flavus [7]) was 300 µM (≈ 69.1 µg/mL).
C1=CCN(c2ccc3ncccc3c2)C1 showed an IC50 (Plasmodium falciparum [1]) greater than 50 µM.
In the case of O=C1CCCN1c1cccc2ncccc12, the IC50 (Plasmodium falciparum [1]) is reported as greater than 45 µM.
In the case of CC1CCCN1c1cnc2ccccc2c1 (stereo not drawn), the IC50 (Plasmodium falciparum [1]) is reported as 31.1 µM.
Work on CC1CCCN1c1ccc2ncccc2c1 (stereo not drawn) yielded an IC50 (Plasmodium falciparum [1]) of 41.9 µM.
Compound O=C1CCCN1c1cccc2cccnc12 has an IC50 (Plasmodium falciparum [1]) greater than 45 µM.
In the case of OCCCCNc1ccc2ncccc2c1, the IC50 (Plasmodium falciparum [1]) is reported as greater than 45 µM, the Activity (Candida albicans [2]) is reported as “Active” and the Activity [3] is reported as “Active”. For the same compound, the Activity (Aspergillus flavus [4]) was “Active”, the MIC (Candida albicans [5]) was 1200 µM (≈ 260 µg/mL) and the MIC [6] was 1200 µM (≈ 260 µg/mL). The MIC (Aspergillus flavus [7]) was 10 µM (≈ 2.16 µg/mL).
c1ccc2ncc(N3CCCC3)cc2c1 gave an IC50 (Plasmodium falciparum [1]) greater than 50 µM.
OCCCCNc1cccc2ncccc12 gave an IC50 (Plasmodium falciparum [1]) of 19.9 µM, an IC50 (Plasmodium falciparum [8]) of 49 µM and an IC50 (CHO) greater than 100 µM. The selectivity ratio [9] was 23 and the “Ratio IC50” value (Plasmodium falciparum [10]) was 2.5.
Compound c1cnc2ccc(N3CCCC3)cc2c1 has an IC50 (Plasmodium falciparum [1]) greater than 50 µM.
With C1=CCN(c2cnc3ccccc3c2)C1 the IC50 (Plasmodium falciparum [1]) was greater than 50 µM.
With OCCCCNc1cccc2cccnc12 the IC50 (Plasmodium falciparum [1]) was greater than 45 µM, the Activity (Candida albicans [2]) was “Active” and the Activity [3] was “Active”. The Activity (Aspergillus flavus [4]) was “Active”, the MIC (Candida albicans [5]) was 1200 µM (≈ 260 µg/mL) and the MIC [6] was 40 µM (≈ 8.65 µg/mL). It also gave an MIC (Aspergillus flavus [7]) of 100 µM (≈ 21.6 µg/mL).
For Cc1nc2ccccc2cc1N1CCCC1C (stereo not drawn), the IC50 (Plasmodium falciparum [1]) was 13.3 µM, the IC50 (Plasmodium falciparum [8]) was 38 µM and the IC50 (CHO) was 294 µM. The selectivity ratio [9] was 22 and the “Ratio IC50” value (Plasmodium falciparum [10]) was 2.9.
Work on CC(O)CCCNc1cccc2ncccc12 (stereo not drawn) yielded an IC50 (Plasmodium falciparum [1]) of 32.6 µM.
Compound O=C1CCCN1c1cnc2ccccc2c1 has an IC50 (Plasmodium falciparum [1]) greater than 45 µM.
With CC[C@H]1CN2CCc3cc(OC)c(OC)cc3[C@@H]2C[C@@H]1C[C@H]1NCCc2cc(OC)c(OC)cc21 [EMETINE] the IC50 (CHO) was 0.125 µM.
With CC1CCCN1c1cccc2ncccc12 (stereo not drawn) the IC50 (Plasmodium falciparum [1]) was greater than 45 µM.
Work on Cc1nc2ccccc2cc1NCCCC(C)(C)O yielded an IC50 (Plasmodium falciparum [1]) greater than 35 µM.
With CC(O)CCCNc1cnc2ccccc2c1 (stereo not drawn) the IC50 (Plasmodium falciparum [1]) was greater than 40 µM, the Activity (Candida albicans [2]) was “Active” and the Activity [3] was “Active”. The Activity (Aspergillus flavus [4]) was “Active”, the MIC (Candida albicans [5]) was 1100 µM (≈ 253 µg/mL) and the MIC [6] was 300 µM (≈ 69.1 µg/mL). The MIC (Aspergillus flavus [7]) was 100 µM (≈ 23 µg/mL).
Work on Cc1nc2ccccc2cc1NCCCC(C)O (stereo not drawn) yielded an IC50 (Plasmodium falciparum [1]) greater than 40 µM.
Compound Brc1c(Br)c(Br)n(-c2ccc3ncccc3c2Br)c1Br has an IC50 (Plasmodium falciparum [1]) greater than 15 µM.
C1=CCN(c2cccc3ncccc23)C1 showed an IC50 (Plasmodium falciparum [1]) greater than 50 µM.
With C[C@@H]1[C@H](O)[C@@H](C)/C=C/C=C/C=C/C=C/C=C/C=C/C=C/[C@H](O[C@@H]2O[C@H](C)[C@@H](O)[C@H](N)[C@@H]2O)C[C@@H]2O[C@](O)(C[C@@H](O)C[C@@H](O)[C@H](O)CC[C@@H](O)C[C@@H](O)CC(=O)O[C@H]1C)C[C@H](O)[C@H]2C(=O)O [AMPHOTERICIN B] the MIC (Candida albicans [5]) was less than 0.2 µM, the MIC [6] was less than 0.2 µM and the MIC (Aspergillus flavus [7]) was 30 µM (≈ 27.7 µg/mL).
CC(C)(O)CCCNc1ccc2ncccc2c1 gave an IC50 (Plasmodium falciparum [1]) greater than 40 µM.
For C[C@H]1[C@H](OC(=O)CCC(=O)O)O[C@@H]2O[C@@]3(C)CC[C@H]4[C@H](C)CC[C@@H]1[C@@]24OO3 [ARTESUNATE], the IC50 (Plasmodium falciparum [8]) was 0.011 µM and the “Ratio IC50” value (Plasmodium falciparum [10]) was 2.2.
OCCCCNc1cnc2ccccc2c1 gave an IC50 (Plasmodium falciparum [1]) greater than 45 µM.
Compound c1cc(N2CCCC2)c2cccnc2c1 has an IC50 (Plasmodium falciparum [1]) greater than 50 µM.
With CC(C)(O)CCCNc1cccc2cccnc12 the IC50 (Plasmodium falciparum [1]) was greater than 40 µM, the Activity (Candida albicans [2]) was “Active” and the Activity [3] was “Active”. The Activity (Aspergillus flavus [4]) was “Active”, the MIC (Candida albicans [5]) was 1000 µM (≈ 244 µg/mL) and the MIC [6] was 30 µM (≈ 7.33 µg/mL). It also gave an MIC (Aspergillus flavus [7]) of 60 µM (≈ 14.7 µg/mL).
